ChEMBL document CHEMBL3244294, “Dehydrative metabolites of 1-(3-chlorophenyl)-1methyl-2-phenyl-2-(2-pyridine)ethanol as potential hypocholesteremic agents” (J Med Chem, 1978)

What was measured:
Serum [1] = assay: Drug recovery in Sprague-Dawley rat serum treated with 1-(3-Chlorophenyl)-1-methyl-2-phenyl-2-(2-pyridine)ethanol at 25 mg/kg, ip after 10 hrs by RP-HPLC analysis; format: ADME, organism-based; design: dose 25 mg/kg, route intraperitoneal; conditions: in vivo
Method in brief: (§1)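 Rats received 25 mg/kg ³H-labelled parent (tritium in 2-phenyl ring) by ip injection as an aqueous 0.26% Tween 80 suspension. Serum was taken by cardiac puncture at 2, 10 or 72 h (three rats), separated at 1700g for 30 min and deproteinized with methanol. The residue was analysed by C-18 reverse-phase HPLC. Values are percent of total recovered HPLC radioactivity.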

Serum [2] = assay: Drug recovery in Sprague-Dawley rat serum treated with 1-(3-Chlorophenyl)-1-methyl-2-phenyl-2-(2-pyridine)ethanol at 25 mg/kg, ip after 72 hrs by RP-HPLC analysis; format: ADME, organism-based; design: dose 25 mg/kg, route intraperitoneal; conditions: in vivo; method in brief: as §1
Serum [3] = assay: Drug recovery in hydrolyzed fraction of Sprague-Dawley rat serum treated with 1-(3-Chlorophenyl)-1-methyl-2-phenyl-2-(2-pyridine)ethanol at 25 mg/kg, ip after 72 hrs by RP-HPLC analysis; format: ADME, organism-based; design: dose 25 mg/kg, route intraperitoneal; conditions: in vivo
Method in brief: (§2)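 ³H-labelled parent was given at 25 mg/kg ip in aqueous 0.26% Tween 80, and serum was collected by cardiac puncture at 72 h. Part of the serum was hydrolysed for 48 h with aryl sulfatase and glucuronidase, then deproteinized with methanol. The residue was run on C-18 reverse-phase HPLC. Values are percent of total recovered HPLC radioactivity.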

[4] = Drug recovery in sephadex G-10 chromatographic fraction of Sprague-Dawley rat urine treated with 1-(3-Chlorophenyl)-1-methyl-2-phenyl-2-(2-pyridine)ethanol at 25 mg/kg, ip by RP-HPLC analysis; format: ADME, organism-based; design: dose 25 mg/kg, route intraperitoneal; conditions: in vivo
Method in brief: (§3)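 One rat was dosed ip at 25 mg/kg with ³H-labelled parent in aqueous 0.26% Tween 80, and urine was collected over 72 h. Urine was either pentane-extracted or fractionated on Sephadex G-10; fraction III was the radioactive eluate free of appreciable urine constituents. Fractions were analysed by C-18 reverse-phase HPLC as percent of total recovered radioactivity.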

Rattus norvegicus [5] = assay: Hypocholesteremic activity in Sprague-Dawley rat assessed as reduction in serum cholesterol level at 25 mg/kg for 7 days relative to control; format: functional; design: scale not given: the % may be the effect or the level left
Method in brief: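 Male rats (200 g) were dosed at 25 mg/kg for 7 days, with dosing starting at 1 p.m. Sera were taken 24 h after the final dose, and serum cholesterol was determined by the method of Block et al. Results are reported as mean ± standard deviation and compared with controls by two-tailed Student's t test.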

Rattus norvegicus [6] = assay: Estrogenicity in Sprague-Dawley rat assessed as uterus weight measured per gram of body weight at 25 mg/kg, po for 7 days in presence of 17-beta estradiol (reference value: 0.01 +/- 0.02 mg); format: ADME, organism-based; design: dose 25 mg/kg, route oral; conditions: in vivo, 168 h
Method in brief: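 From 7 days later they were dosed orally by intubation with aqueous suspensions (25 mg/kg) for 7 consecutive days. On day 8 uteri were blotted free of fluid and weighed, expressed as mg/g body weight ×100. A standard curve came from sc 17β-estradiol in peanut oil, giving µg estradiol equivalent to 25 mg compound.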

Serum [7] = assay: Drug recovery in hydrolyzed fraction of Sprague-Dawley rat serum at 25 mg/kg, ip after 72 hrs by RP-HPLC analysis; format: ADME, organism-based; design: dose 25 mg/kg, route intraperitoneal; conditions: in vivo; method in brief: as §2
Serum [8] = assay: Drug recovery in Sprague-Dawley rat serum at 25 mg/kg, ip after 2 hrs by RP-HPLC analysis; format: ADME, organism-based; design: dose 25 mg/kg, route intraperitoneal; conditions: in vivo; method in brief: as §1
Serum [9] = assay: Drug recovery in Sprague-Dawley rat serum at 25 mg/kg, ip after 10 hrs by RP-HPLC analysis; format: ADME, organism-based; design: dose 25 mg/kg, route intraperitoneal; conditions: in vivo; method in brief: as §1
Serum [10] = assay: Drug recovery in Sprague-Dawley rat serum at 25 mg/kg, ip after 72 hrs by RP-HPLC analysis; format: ADME, organism-based; design: dose 25 mg/kg, route intraperitoneal; conditions: in vivo; method in brief: as §1
[11] = Drug recovery in pentane extract of Sprague-Dawley rat urine at 25 mg/kg, ip by RP-HPLC analysis; format: ADME, organism-based; design: dose 25 mg/kg, route intraperitoneal; conditions: read-out: Drug recovery; method in brief: as §3
[12] = Drug recovery in sephadex G-10 chromatographic fraction of Sprague-Dawley rat urine at 25 mg/kg, ip by RP-HPLC analysis; format: ADME, organism-based; design: dose 25 mg/kg, route intraperitoneal; conditions: read-out: Drug recovery; method in brief: as §3
Serum [13] = assay: Drug recovery in pentane extract of Sprague-Dawley rat serum treated with 1-(3-Chlorophenyl)-1-methyl-2-phenyl-2-(2-pyridine)ethanol at 25 mg/kg, ip by RP-HPLC analysis; format: ADME, organism-based; design: dose 25 mg/kg, route intraperitoneal; conditions: in vivo
Serum [14] = assay: Drug recovery in Sprague-Dawley rat serum treated with 1-(3-Chlorophenyl)-1-methyl-2-phenyl-2-(2-pyridine)ethanol at 25 mg/kg, ip after 2 hrs by RP-HPLC analysis; format: ADME, organism-based; design: dose 25 mg/kg, route intraperitoneal; conditions: in vivo; method in brief: as §1

Row | SMILES | Drug recovery (Serum [1]) | Drug recovery (Serum [2]) | Drug recovery (Serum [3]) | Drug recovery [4] | Activity (Rattus norvegicus [5]) | Activity (Rattus norvegicus [6]) | further results
1 | C/C(=C(\c1ccc(O)cc1)c1ccccn1)c1cccc(Cl)c1 | 0.3% | 0.2% | 0.3% | 0.4% | 30.5% | 0.02 µg | –
2 | CC(O)(c1cccc(Cl)c1)C(c1ccc(O)cc1)c1ccccn1 (stereo not given) | – | – | – | – | 43.5% | 0.92 µg | –
3 | C/C(=C(/c1ccc(O)cc1)c1ccccn1)c1cccc(Cl)c1 | 0.9% | 1.1% | 0.4% | 3.3% | 38.1% | 0.03 µg | –
4 | C=C(c1cccc(Cl)c1)C(c1ccccc1)c1ccccn1 (stereo not given) | – | – | – | – | 10.1% | – | –
5 | CC(O)(c1cccc(Cl)c1)C(c1ccccc1)c1ccccn1 (stereo not given) | – | – | – | – | 49.5% | 0.49 µg | Drug recovery (Serum [7]): 1.2%; Drug recovery (Serum [8]): 22%; Drug recovery (Serum [9]): 0.9%; Drug recovery (Serum [10]): 1.2%; dose excreted [11]: 1.6%; dose excreted [12]: < 0.1%
6 | C/C(=C(\c1ccccc1)c1ccccn1)c1cccc(Cl)c1 | – | – | – | – | 62.8% | 0.92 µg | Drug recovery (Serum [13]): 0.1%
7 | c1ccc(Cc2ccccn2)cc1 | 2.4% | 2.2% | 1.2% | 0.2% | – | – | Drug recovery (Serum [14]): 4.7%
8 | C=C(c1cccc(Cl)c1)C(c1ccc(O)cc1)c1ccccn1 (stereo not given) | – | – | – | – | 4% | – | –
9 | C/C(=C(/c1ccccc1)c1ccccn1)c1cccc(Cl)c1 | – | – | – | – | 36.1% | 0.22 µg | Drug recovery (Serum [13]): 0.1%
